Experimental data taken from publication PMC8842743 (Journal of Alzheimer's Disease Reports, 2022).

Columns and labels:
[1] = biological target: Porcine gastric mucosa pepsin (Sus scrofa, UniProt P00791); assay: Pepsin FRET assay; format: biochemical; conditions: read-out: Pepsin FRET Assay Absolute IC50; n = 2; value (SD)
[2] = test system: Aβ1-x, C99, sAβPPβ in PDAPP mice; assay: In vivo pharmacodynamics in PDAPP mice; design: species or system mouse; conditions: 3.0 mg/kg oral
Summary of the method: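 Young (2–3 months) female PDAPP mice (n = 6–8 per group) got a single oral gavage of vehicle (7% Pharmasolve, 10 mL/kg) or 0.3, 1.0 or 3.0 mg/kg. Hippocampal and cortical Aβ1–x, C99 and sAβPPβ were measured in brain extracts 3 h post-dose. In a time course (3.0 mg/kg, n = 6), hippocampal and CSF Aβ1–x were measured at 3, 6, 9 and 12 h. Statistics: ANOVA, then Tukey post hoc, p < 0.05.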

[3] = test system: Aβ1-x in plasma and CSF of beagle dogs; assay: Pharmacodynamics in cannulated beagle dogs; format: in vivo, dog; conditions: 1.5 mg/kg oral
Summary of the method: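 Six male cannulated beagle dogs received a single 1.5 mg/kg oral dose in 1% hydroxyethylcellulose. Plasma was sampled pre-dose and at 0.5–48 h. CSF was sampled 0.5 h pre-dose (baseline) and at 3, 6, 9, 24 and 48 h. Aβ1–x was measured by sandwich ELISA (m266.2 capture, biotinylated 3D6 reporter), averaged across dogs and expressed relative to baseline. Statistics: ANOVA with Tukey post hoc.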

[4] = Dog plasma protein binding; format: in vitro ADME; conditions: equilibrium dialysis of dog plasma
Summary of the method: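 Fraction unbound was determined in vitro by equilibrium dialysis of mouse brain homogenate or dog plasma. Unbound concentrations were derived by multiplying the total measured concentrations by this fraction unbound.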

[5] = Clinical multiple-dose pharmacokinetics; format: in vivo, human; conditions: for AUCτ,ss / CLR / t1/2 / tmax: day 14; for AUCτ,ss / CLR / t1/2 / Cmax: geometric mean (CV%); for tmax: median (range); for Cmax: day 14 steady state
Summary of the method: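 Healthy subjects took daily oral doses for 14 days. Plasma was sampled up to 24 h after the first dose, before the day-14 dose and up to 120 h after it, plus pre-dose troughs every 2 days to assess steady state. Clearance, apparent volume, tmax and t1/2 were reported. Accumulation ratio = AUCτ,ss divided by first-dose AUCτ, per subject.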

healthy subjects = assay: Clinical safety: adverse events, ECG, laboratory tests; format: in vivo, human
patients with mild AD = conditions: Phase II study; cited from earlier work

Chain of Porcine gastric mucosa pepsin (P00791 60-385): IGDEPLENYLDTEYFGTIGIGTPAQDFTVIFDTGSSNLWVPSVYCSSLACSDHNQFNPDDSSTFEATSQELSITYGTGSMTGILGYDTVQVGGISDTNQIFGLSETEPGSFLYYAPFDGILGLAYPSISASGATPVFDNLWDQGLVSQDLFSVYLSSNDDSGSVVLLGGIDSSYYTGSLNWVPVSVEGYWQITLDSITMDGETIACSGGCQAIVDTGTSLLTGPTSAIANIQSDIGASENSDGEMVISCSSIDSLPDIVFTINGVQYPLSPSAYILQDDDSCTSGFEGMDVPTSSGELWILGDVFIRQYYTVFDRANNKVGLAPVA

- IC50 [1]: > 14 µM
- dog plasma free fraction [4]: 0.009
- AUCτ,ss ([5]; multiple dose 1 mg): 38.6 (25) ng·h/mL
- CLR ([5]; multiple dose 1 mg): 1.61 (46) L/h
- t1/2 ([5]; multiple dose 1 mg): 33.1 (38) h
- tmax ([5]; multiple dose 1 mg): 4.04 (3.98–4.23) h
- Cmax ([5]; multiple dose 1 mg, n = 8): 2.57 (25) ng/mL
- AUCτ,ss ([5]; multiple dose 6 mg): 151 (54) ng·h/mL
- CLR ([5]; multiple dose 6 mg): 1.09 (86) L/h
- t1/2 ([5]; multiple dose 6 mg): 38.1 (29) h
- tmax ([5]; multiple dose 6 mg): 3.87 (1.95–4.00) h
- Cmax ([5]; multiple dose 6 mg, n = 9): 11.2 (71) ng/mL
- AUCτ,ss ([5]; multiple dose 26 mg): 1020 (50) ng·h/mL
- CLR ([5]; multiple dose 26 mg): 1.29 (39) L/h
- t1/2 ([5]; multiple dose 26 mg): 46.3 (25) h
- tmax ([5]; multiple dose 26 mg): 4.03 (2.00–5.78) h
- Cmax ([5]; multiple dose 26 mg, n = 9): 72.8 (61) ng/mL
Compound: COc1cnc(C(=O)Nc2ccc(F)c([C@]34CN(c5ncc(F)cn5)C[C@H]3CSC(N)=N4)c2)cn1 [LY3202626]
- Cortex C99 decrease vs vehicle ([2]; 3 h): 65%
- Cortex sAβPPβ decrease vs vehicle ([2]; 3 h): 34%
- CSF Aβ1-X reduction vs vehicle, time course ([2]; 3 hrs): 75%
- time CSF Aβ1-x remained significantly suppressed after dosing [3]: 24 h
- maximal reduction of CSF Aβ1-x ([3]; 9 h time point): ~80%
- reduction of plasma Aβ1-x ([3]; 48 h time point): approximately 40%
- suppression of plasma Aβ1-x levels ([3]; by 2 h after dosing, vs baseline): up to 80%
- tolerability (healthy subjects; Phase 1 study): generally well tolerated
- clinical laboratory tests, including liver functions tests (healthy subjects; healthy subjects, Phase 1): no clinically significant findings
- electrocardiograms (including QTc interval), ophthalmologic examinations, alertness and attention (healthy subjects; healthy subjects, Phase 1): no clinically significant changes
- Abnormal dreams: number of adverse events (number of subjects) (healthy subjects; multiple doses 1 mg, N = 9): 1 (1)
- Burning sensation: number of adverse events (number of subjects) (healthy subjects; multiple doses 1 mg, N = 9): 1 (1)
- Constipation: number of adverse events (number of subjects) (healthy subjects; multiple doses 1 mg, N = 9): 0 (0)
- Dizziness: number of adverse events (number of subjects) (healthy subjects; multiple doses 1 mg, N = 9): 0 (0)
- Dysgeusia: number of adverse events (number of subjects) (healthy subjects; multiple doses 1 mg, N = 9): 1 (1)
- Feces discoloured: number of adverse events (number of subjects) (healthy subjects; multiple doses 1 mg, N = 9): 0 (0)
- Headache: number of adverse events (number of subjects) (healthy subjects; multiple doses 1 mg, N = 9): 0 (0)
- Memory impairment: number of adverse events (number of subjects) (healthy subjects; multiple doses 1 mg, N = 9): 0 (0)
- Nightmare: number of adverse events (number of subjects) (healthy subjects; multiple doses 1 mg, N = 9): 1 (1)
- Post-lumbar puncture syndrome: number of adverse events (number of subjects) (healthy subjects; multiple doses 1 mg, N = 9): 1 (1)
- Postural orthostatic tachycardia syndrome: number of adverse events (number of subjects) (healthy subjects; multiple doses 1 mg, N = 9): 0 (0)
- Sunburn: number of adverse events (number of subjects) (healthy subjects; multiple doses 1 mg, N = 9): 0 (0)
- Abnormal dreams: number of adverse events (number of subjects) (healthy subjects; multiple doses 6 mg, N = 9): 0 (0)
- Burning sensation: number of adverse events (number of subjects) (healthy subjects; multiple doses 6 mg, N = 9): 0 (0)
- Constipation: number of adverse events (number of subjects) (healthy subjects; multiple doses 6 mg, N = 9): 1 (1)
- Dizziness: number of adverse events (number of subjects) (healthy subjects; multiple doses 6 mg, N = 9): 0 (0)
- Dysgeusia: number of adverse events (number of subjects) (healthy subjects; multiple doses 6 mg, N = 9): 0 (0)
- Feces discoloured: number of adverse events (number of subjects) (healthy subjects; multiple doses 6 mg, N = 9): 2 (2)
- Headache: number of adverse events (number of subjects) (healthy subjects; multiple doses 6 mg, N = 9): 0 (0)
- Memory impairment: number of adverse events (number of subjects) (healthy subjects; multiple doses 6 mg, N = 9): 0 (0)
- Nightmare: number of adverse events (number of subjects) (healthy subjects; multiple doses 6 mg, N = 9): 0 (0)
- Post-lumbar puncture syndrome: number of adverse events (number of subjects) (healthy subjects; multiple doses 6 mg, N = 9): 0 (0)
- Postural orthostatic tachycardia syndrome: number of adverse events (number of subjects) (healthy subjects; multiple doses 6 mg, N = 9): 0 (0)
- Sunburn: number of adverse events (number of subjects) (healthy subjects; multiple doses 6 mg, N = 9): 0 (0)
- Abnormal dreams: number of adverse events (number of subjects) (healthy subjects; multiple doses 26 mg, n = 9): 0 (0)
- Burning sensation: number of adverse events (number of subjects) (healthy subjects; multiple doses 26 mg, n = 9): 0 (0)
- Constipation: number of adverse events (number of subjects) (healthy subjects; multiple doses 26 mg, n = 9): 0 (0)
- Dizziness: number of adverse events (number of subjects) (healthy subjects; multiple doses 26 mg, n = 9): 2 (2)
- Dysgeusia: number of adverse events (number of subjects) (healthy subjects; multiple doses 26 mg, n = 9): 0 (0)
- Feces discoloured: number of adverse events (number of subjects) (healthy subjects; multiple doses 26 mg, n = 9): 9 (9)
- Headache: number of adverse events (number of subjects) (healthy subjects; multiple doses 26 mg, n = 9): 0 (0)
- Memory impairment: number of adverse events (number of subjects) (healthy subjects; multiple doses 26 mg, n = 9): 1 (1)
- Nightmare: number of adverse events (number of subjects) (healthy subjects; multiple doses 26 mg, n = 9): 0 (0)
- Post-lumbar puncture syndrome: number of adverse events (number of subjects) (healthy subjects; multiple doses 26 mg, n = 9): 0 (0)
- Postural orthostatic tachycardia syndrome: number of adverse events (number of subjects) (healthy subjects; multiple doses 26 mg, n = 9): 1 (1)
- Sunburn: number of adverse events (number of subjects) (healthy subjects; multiple doses 26 mg, n = 9): 0 (0)
- serious adverse events (healthy subjects; up to a single dose of 45 mg or multiple doses of 26 mg): no serious adverse events
- hepatotoxicity (patients with mild AD): no evidence of hepatotoxicity
